# Legend:
# [1] = target: T1, C-C chemokine receptor type 2 (Homo sapiens, UniProt P41597); test: Antagonist activity at human CCR2 expressed in CHO cells assessed as inhibition of MCP1-induced [35S]-GTPgammaS binding after 3 hrs; assay type: functional, cell-based
# Target sequence in this assay (P41597 whole entry): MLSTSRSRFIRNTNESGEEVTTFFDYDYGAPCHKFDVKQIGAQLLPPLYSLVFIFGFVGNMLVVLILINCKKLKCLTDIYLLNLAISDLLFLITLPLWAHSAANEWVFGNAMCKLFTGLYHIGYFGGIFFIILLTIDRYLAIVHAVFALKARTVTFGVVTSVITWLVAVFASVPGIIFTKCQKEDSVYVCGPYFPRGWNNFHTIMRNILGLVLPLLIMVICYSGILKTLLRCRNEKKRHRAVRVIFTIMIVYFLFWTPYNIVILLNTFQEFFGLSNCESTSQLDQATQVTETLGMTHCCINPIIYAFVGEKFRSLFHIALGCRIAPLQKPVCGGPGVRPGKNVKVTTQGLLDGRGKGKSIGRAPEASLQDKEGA
# [2] = Lipophilicity, log D of the compound; assay type: physicochemical; conditions: octanol/water
# [3] = Oral bioavailability in rat; assay type: ADME, organism-based; conditions: in vivo
# [4] = Half life in iv dosed in rat; assay type: ADME, organism-based; conditions: in vivo
# [5] = Half life in po dosed in rat; assay type: ADME, organism-based; conditions: in vivo
# [6] = Clearance in rat; assay type: ADME, organism-based; conditions: in vivo
# [7] = species on record: Rattus norvegicus; test: Volume of distribution in rat; assay type: ADME, organism-based; conditions: in vivo
# [8] = target: T2, Cytochrome P450 1A2 (Homo sapiens, UniProt P05177); test: Inhibition of CYP1A2; assay type: ADME
# T2 sequence (P05177 whole entry): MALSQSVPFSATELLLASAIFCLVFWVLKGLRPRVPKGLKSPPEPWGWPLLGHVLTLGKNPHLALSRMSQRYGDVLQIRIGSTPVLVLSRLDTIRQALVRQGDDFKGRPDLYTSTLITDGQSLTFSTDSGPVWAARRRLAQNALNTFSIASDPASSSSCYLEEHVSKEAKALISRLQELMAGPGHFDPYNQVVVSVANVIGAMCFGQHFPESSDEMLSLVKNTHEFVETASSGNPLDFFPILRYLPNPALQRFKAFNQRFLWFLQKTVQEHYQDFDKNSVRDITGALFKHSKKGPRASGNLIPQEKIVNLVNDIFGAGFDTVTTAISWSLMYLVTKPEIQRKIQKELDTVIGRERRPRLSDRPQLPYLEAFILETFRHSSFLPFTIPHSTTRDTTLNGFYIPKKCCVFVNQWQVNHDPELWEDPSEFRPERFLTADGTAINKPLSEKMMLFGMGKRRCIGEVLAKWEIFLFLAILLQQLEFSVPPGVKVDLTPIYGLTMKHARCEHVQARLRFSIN
# [9] = target: Cytochrome P450 2C19 (Homo sapiens, UniProt P33261); test: Inhibition of CYP2C19; assay type: ADME
# Sequence of Cytochrome P450 2C19 (P33261 whole entry): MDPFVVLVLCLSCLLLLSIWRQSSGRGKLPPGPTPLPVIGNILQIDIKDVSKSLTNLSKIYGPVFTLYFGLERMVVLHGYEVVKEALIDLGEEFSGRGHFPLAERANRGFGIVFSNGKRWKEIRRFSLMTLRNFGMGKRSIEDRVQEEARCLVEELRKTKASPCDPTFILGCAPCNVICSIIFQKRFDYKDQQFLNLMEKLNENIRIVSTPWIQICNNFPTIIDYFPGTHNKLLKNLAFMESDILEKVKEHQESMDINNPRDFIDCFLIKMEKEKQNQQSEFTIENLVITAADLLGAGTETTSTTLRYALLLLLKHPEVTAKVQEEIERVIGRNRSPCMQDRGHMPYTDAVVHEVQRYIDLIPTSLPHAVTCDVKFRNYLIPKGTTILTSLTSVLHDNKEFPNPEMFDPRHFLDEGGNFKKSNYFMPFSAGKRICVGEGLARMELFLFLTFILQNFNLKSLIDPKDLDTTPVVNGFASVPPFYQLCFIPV
# [10] = target: Cytochrome P450 2C9 (Homo sapiens, UniProt P11712); test: Inhibition of CYP2C9; assay type: ADME
# Sequence of Cytochrome P450 2C9 (P11712 whole entry): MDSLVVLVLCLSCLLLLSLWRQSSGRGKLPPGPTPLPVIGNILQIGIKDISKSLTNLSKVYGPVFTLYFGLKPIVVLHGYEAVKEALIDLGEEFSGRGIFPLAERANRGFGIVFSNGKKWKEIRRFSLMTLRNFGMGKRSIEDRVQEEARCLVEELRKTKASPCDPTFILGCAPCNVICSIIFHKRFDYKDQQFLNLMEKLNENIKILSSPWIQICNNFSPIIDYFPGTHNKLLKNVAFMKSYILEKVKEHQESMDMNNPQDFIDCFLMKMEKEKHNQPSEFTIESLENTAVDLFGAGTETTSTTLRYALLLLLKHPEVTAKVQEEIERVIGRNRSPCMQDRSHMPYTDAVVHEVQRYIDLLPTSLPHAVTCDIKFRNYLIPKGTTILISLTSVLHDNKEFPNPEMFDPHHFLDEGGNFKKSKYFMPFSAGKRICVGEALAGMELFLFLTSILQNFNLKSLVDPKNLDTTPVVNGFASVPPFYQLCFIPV
# [11] = target: Cytochrome P450 2D6 (Homo sapiens, UniProt P10635); test: Inhibition of CYP2D6; assay type: ADME
# Sequence of Cytochrome P450 2D6 (P10635 whole entry): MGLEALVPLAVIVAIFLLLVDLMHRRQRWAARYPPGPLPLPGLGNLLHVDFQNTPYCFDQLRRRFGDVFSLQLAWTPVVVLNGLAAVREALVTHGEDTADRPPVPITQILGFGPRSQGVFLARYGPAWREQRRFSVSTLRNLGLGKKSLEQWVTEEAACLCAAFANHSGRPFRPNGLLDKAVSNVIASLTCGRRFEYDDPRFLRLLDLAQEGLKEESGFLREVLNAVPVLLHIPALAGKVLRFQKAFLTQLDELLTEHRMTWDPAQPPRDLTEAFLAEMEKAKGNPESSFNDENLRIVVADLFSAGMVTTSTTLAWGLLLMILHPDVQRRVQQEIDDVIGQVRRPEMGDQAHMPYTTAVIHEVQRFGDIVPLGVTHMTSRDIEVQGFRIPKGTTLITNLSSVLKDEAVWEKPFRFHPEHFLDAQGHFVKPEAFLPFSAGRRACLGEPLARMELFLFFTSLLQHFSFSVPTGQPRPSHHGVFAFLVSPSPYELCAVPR
# [12] = target: Cytochrome P450 3A4 (Homo sapiens, UniProt P08684); test: Inhibition of CYP3A4; assay type: ADME
# Sequence of Cytochrome P450 3A4 (P08684 whole entry): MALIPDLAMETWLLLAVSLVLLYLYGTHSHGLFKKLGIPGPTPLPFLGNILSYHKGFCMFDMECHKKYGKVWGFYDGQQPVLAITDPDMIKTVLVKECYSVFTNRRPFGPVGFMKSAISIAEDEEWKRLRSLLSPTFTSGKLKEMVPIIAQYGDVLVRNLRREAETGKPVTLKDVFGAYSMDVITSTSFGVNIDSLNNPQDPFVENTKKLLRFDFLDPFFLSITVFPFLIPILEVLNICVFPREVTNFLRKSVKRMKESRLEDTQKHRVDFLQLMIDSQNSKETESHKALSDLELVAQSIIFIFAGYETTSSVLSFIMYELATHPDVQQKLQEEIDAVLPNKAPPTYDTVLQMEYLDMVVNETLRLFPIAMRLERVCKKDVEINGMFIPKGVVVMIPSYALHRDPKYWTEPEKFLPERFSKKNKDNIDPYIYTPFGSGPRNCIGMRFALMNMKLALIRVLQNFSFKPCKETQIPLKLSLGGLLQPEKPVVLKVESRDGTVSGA
# [13] = target: T3, C-C chemokine receptor type 4 (Homo sapiens, UniProt P51679); test: Antagonist activity at CCR4; assay type: functional
# T3 sequence (P51679 whole entry): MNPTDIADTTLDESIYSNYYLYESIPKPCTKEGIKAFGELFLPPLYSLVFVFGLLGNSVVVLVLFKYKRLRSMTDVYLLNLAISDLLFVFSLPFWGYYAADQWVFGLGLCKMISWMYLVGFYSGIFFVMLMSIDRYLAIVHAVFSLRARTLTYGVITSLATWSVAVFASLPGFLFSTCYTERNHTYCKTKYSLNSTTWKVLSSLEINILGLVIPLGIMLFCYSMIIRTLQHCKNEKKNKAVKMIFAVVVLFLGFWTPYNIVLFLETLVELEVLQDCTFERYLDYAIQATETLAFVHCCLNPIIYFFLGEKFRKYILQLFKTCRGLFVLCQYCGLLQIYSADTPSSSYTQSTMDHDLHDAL
# [14] = target: T4, C-C chemokine receptor type 5 (Homo sapiens, UniProt P51681); test: Antagonist activity at CCR5; assay type: functional
# Target sequence in this assay (P51681 whole entry): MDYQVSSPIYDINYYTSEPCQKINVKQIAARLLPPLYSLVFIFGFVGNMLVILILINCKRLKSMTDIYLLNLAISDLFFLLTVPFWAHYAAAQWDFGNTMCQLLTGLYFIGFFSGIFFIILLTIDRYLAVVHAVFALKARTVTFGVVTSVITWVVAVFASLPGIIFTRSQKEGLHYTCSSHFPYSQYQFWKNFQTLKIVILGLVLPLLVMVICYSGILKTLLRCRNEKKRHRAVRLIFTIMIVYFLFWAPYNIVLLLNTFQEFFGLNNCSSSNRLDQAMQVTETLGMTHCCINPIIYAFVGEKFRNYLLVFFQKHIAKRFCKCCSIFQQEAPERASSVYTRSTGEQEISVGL
# [15] = target: C-C chemokine receptor type 1 (Homo sapiens) (UniProt P32246); test: Antagonist activity at human CCR1
# [16] = target: T1, C-C chemokine receptor type 2; test: Antagonist activity at CCR2 in human THP1 cells assessed as inhibition of CCL2-induced chemotaxis at 1 uM in presence of 0.1% human serum; assay type: functional, cell-based; conditions: THP-1
# Outline: (§1)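 Boyden chamber (48-well) chemotaxis of THP-1 cells stimulated with CCL2. Foetal bovine serum or human serum was added to the assay buffer.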
# Target sequence in this assay (P41597 whole entry, looked up): as the sequence (P41597 whole entry) above
# [17] = target: T1, C-C chemokine receptor type 2; test: Antagonist activity at CCR2 in human THP1 cells assessed as inhibition of CCL2-induced chemotaxis at 1 uM in presence of 1% human serum; assay type: functional, cell-based; conditions: THP-1; outline: as §1
# Target sequence in this assay (P41597 whole entry, looked up): as the sequence (P41597 whole entry) above
# [18] = target: T5, C-C chemokine receptor type 1 (Homo sapiens, UniProt P32246); test: Antagonist activity at human CCR1 assessed as inhibition of MIP-1-alpha-induced [35S]-GTPgammaS binding after 3 to 4 hrs; assay type: functional
# T5 sequence (P32246 whole entry): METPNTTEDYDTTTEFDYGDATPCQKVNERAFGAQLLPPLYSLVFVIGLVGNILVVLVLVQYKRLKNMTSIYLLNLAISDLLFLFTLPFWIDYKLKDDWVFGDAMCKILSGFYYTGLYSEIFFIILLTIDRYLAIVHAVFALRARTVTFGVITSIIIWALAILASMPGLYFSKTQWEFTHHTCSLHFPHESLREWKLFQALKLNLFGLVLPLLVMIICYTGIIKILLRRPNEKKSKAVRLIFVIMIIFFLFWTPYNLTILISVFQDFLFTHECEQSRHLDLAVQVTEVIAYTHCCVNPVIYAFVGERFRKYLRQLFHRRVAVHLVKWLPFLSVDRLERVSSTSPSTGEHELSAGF
# [19] = target: C-C chemokine receptor type 2 (Mus musculus, UniProt P51683); test: Antagonist activity at mouse CCR2; assay type: functional
# [20] = target: Voltage-gated inwardly rectifying potassium channel KCNH2 (Homo sapiens, UniProt Q12809); test: Binding affinity to human ERG by fluorescence-polarization binding assay
# Sequence of Voltage-gated inwardly rectifying potassium channel KCNH2 (Q12809 whole entry): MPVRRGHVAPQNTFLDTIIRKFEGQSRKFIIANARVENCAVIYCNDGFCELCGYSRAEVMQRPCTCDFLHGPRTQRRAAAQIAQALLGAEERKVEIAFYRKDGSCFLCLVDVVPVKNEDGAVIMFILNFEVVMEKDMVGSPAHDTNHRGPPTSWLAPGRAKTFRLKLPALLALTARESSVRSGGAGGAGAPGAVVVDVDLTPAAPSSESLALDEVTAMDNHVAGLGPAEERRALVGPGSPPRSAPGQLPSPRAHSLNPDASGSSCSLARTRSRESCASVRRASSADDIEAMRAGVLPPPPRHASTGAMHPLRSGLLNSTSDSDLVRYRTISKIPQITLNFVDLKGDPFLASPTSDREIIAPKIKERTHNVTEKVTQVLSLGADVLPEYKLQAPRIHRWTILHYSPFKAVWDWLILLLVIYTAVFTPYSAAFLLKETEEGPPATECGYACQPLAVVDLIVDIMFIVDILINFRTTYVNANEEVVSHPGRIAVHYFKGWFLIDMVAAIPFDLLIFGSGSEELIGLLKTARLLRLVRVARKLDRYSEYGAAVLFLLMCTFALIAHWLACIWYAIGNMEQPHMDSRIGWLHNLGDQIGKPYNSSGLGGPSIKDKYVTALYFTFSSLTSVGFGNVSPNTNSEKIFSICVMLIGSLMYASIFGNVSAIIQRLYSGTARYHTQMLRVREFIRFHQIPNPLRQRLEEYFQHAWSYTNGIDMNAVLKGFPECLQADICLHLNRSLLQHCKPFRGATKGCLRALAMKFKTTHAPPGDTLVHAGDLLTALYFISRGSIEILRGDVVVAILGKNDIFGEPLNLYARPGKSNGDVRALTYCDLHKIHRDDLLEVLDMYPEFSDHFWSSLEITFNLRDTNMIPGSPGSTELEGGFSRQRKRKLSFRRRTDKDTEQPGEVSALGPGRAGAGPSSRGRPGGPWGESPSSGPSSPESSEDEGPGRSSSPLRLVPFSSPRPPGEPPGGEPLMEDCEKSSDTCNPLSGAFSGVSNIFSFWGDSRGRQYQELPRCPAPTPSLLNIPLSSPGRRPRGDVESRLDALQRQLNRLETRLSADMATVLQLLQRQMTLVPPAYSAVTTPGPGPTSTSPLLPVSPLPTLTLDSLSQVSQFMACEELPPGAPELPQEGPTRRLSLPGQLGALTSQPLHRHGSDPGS
# [21] = target: T1, C-C chemokine receptor type 2; test: Inhibition of CCR2-mediated chemotaxis in human THP1 cells assessed as half life of reversibility at 10 uM after assay buffer exchange; assay type: cell-based; conditions: THP-1
# Outline: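 THP-1 cells were preincubated with compound at 10 µM for 30 min. The assay buffer was then exchanged and CCL2-driven chemotaxis was stimulated periodically to generate a reversibility curve. The half-life of reversibility was taken from this curve.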
# Target sequence in this assay (P41597 whole entry, looked up): as the sequence (P41597 whole entry) above
# [22] = target: T1, C-C chemokine receptor type 2; test: Antagonist activity at CCR2 in human THP1 cells assessed as inhibition of CCL2-induced chemotaxis at 10 uM in presence of 1% human serum; assay type: functional, cell-based; conditions: THP-1; outline: as §1
# Target sequence in this assay (P41597 whole entry, looked up): as the sequence (P41597 whole entry) above
# [23] = target: T4, C-C chemokine receptor type 5; test: Antagonist activity at CCR5 at 10 uM; assay type: functional; parameters: scale not given: the % may be the effect or the level left
# Target sequence in this assay (P51681 whole entry, looked up): as the sequence (P51681 whole entry) above
smiles,measurement,setting,value
CS(=O)(=O)Nc1cc(Cl)ccc1Oc1ccccc1C(=O)O,Ki,[1],398 nM
O=C(O)c1ccc(Oc2ncc(Cl)cc2NS(=O)(=O)c2ccc(Cl)c(Cl)c2)cc1,Ki,[1],3.16 nM
same,logD,[2],0.4
O=C(O)c1ccccc1Oc1ccc(Cl)cc1NS(=O)(=O)c1ccc(Cl)c(Cl)c1,bioavailability,[3],70%
same,half-life,[4],6.5 h
same,half-life,[5],5.9 h
same,clearance,[6],0.6 mL/min/kg
same,Vd,[7],0.2 L/kg
same,IC50,[8],39800 nM
same,IC50,[9],11000 nM
same,IC50,[10],4170 nM
same,IC50,[11],53700 nM
same,IC50,[12],10000 nM
same,Ki,[13],398 nM
same,IC50,[14],631 nM
O=C(O)c1ccccc1Oc1ccc(Cl)cc1NS(=O)(=O)c1ccccc1,Ki,[1],158 nM
N#Cc1ccc(Oc2ccccc2C(=O)O)c(NS(=O)(=O)c2ccc(Cl)cc2)c1,Ki,[1],63.1 nM
same,Ki,[15],1000 nM
Cc1ncccc1Oc1ncc(C#N)cc1NS(=O)(=O)c1ccc(Cl)c(Cl)c1,Ki,[1],50.1 nM
same,inhibition,[16],43%
same,inhibition,[17],12%
same,logD,[2],1.5
O=C(O)c1ccccc1Oc1c(F)cc(C(F)(F)F)cc1NS(=O)(=O)c1ccc(Cl)cc1,Ki,[1],31.6 nM
same,Ki,[18],126 nM
same,Ki,[19],251 nM
O=S(=O)(Nc1cc(Cl)cnc1Oc1cncc(Cl)c1)c1ccc(Cl)c(Cl)c1,Ki,[1],12.6 nM
same,inhibition,[16],55%
same,inhibition,[17],0%
same,logD,[2],3.1
same,bioavailability,[3],58%
same,half-life,[4],1.2 h
same,clearance,[6],2.4 mL/min/kg
same,Vd,[7],0.2 L/kg
same,IC50,[8],> 100000 nM
same,IC50,[9],6610 nM
same,IC50,[10],1070 nM
same,IC50,[11],> 100000 nM
same,IC50,[12],437 nM
N#Cc1ccc(Oc2ncc(Cl)cc2NS(=O)(=O)c2ccc(Cl)c(Cl)c2)cn1,Ki,[1],15.8 nM
same,logD,[2],2.12
O=C(O)c1ccccc1Oc1ncc(Cl)cc1NS(=O)(=O)c1ccc(Cl)c(Cl)c1,Ki,[1],1.26 nM
same,inhibition,[16],67%
same,inhibition,[17],37%
same,logD,[2],0.8
same,bioavailability,[3],97%
same,half-life,[4],4.5 h
same,half-life,[5],4.5 h
same,clearance,[6],0.71 mL/min/kg
same,Vd,[7],0.12 L/kg
same,IC50,[20],> 31600 nM
same,IC50,[8],39800 nM
same,IC50,[9],39800 nM
same,IC50,[10],21400 nM
same,IC50,[11],100000 nM
same,IC50,[12],100000 nM
same,Ki,[13],794 nM
same,IC50,[14],251 nM
same,T1/2,[21],4.67 h
Cc1cccc(NS(=O)(=O)c2ccc(Cl)cc2)c1Oc1ccccc1C(=O)O,Ki,[1],> 3160 nM
same,Ki,[15],> 3160 nM
O=C(O)c1ccccc1Oc1ccc(Cl)cc1NS(=O)(=O)c1ccc(Cl)cc1,Ki,[1],20 nM
same,inhibition,[22],65%
same,Ki,[15],158 nM
O=C(O)c1ccccc1Oc1c(Cl)cccc1NS(=O)(=O)c1ccc(Cl)cc1,Ki,[1],398 nM
same,Ki,[15],501 nM
Cc1ncccc1Oc1ncc(Cl)cc1NS(=O)(=O)c1ccc(Cl)c(Cl)c1,Ki,[1],10 nM
same,inhibition,[16],72%
same,inhibition,[17],50%
same,logD,[2],2.7
same,bioavailability,[3],75%
same,half-life,[4],0.8 h
same,half-life,[5],2.3 h
same,clearance,[6],4.3 mL/min/kg
same,Vd,[7],0.34 L/kg
same,IC50,[20],> 31600 nM
same,IC50,[8],> 100000 nM
same,IC50,[9],22400 nM
same,IC50,[10],1350 nM
same,IC50,[11],> 100000 nM
same,IC50,[12],19500 nM
same,Ki,[13],1260 nM
same,Activity,[23],40%
O=C(NCCO)c1ccccc1Oc1ncc(Cl)cc1NS(=O)(=O)c1ccc(Cl)c(Cl)c1,Ki,[1],25.1 nM
same,inhibition,[16],31%
same,inhibition,[17],0%
same,logD,[2],2.1
same,bioavailability,[3],37%
same,half-life,[4],1.1 h
same,clearance,[6],13 mL/min/kg
same,Vd,[7],0.47 L/kg
same,IC50,[20],> 63100 nM
same,Ki,[13],1580 nM
same,Activity,[23],< 10%
O=C(O)c1cccc(Oc2ncc(Cl)cc2NS(=O)(=O)c2ccc(Cl)c(Cl)c2)c1,Ki,[1],1.58 nM
same,inhibition,[16],42%
same,inhibition,[17],33%
same,logD,[2],0.44
O=C(O)c1ccccc1Oc1ccc(C(F)(F)F)cc1NS(=O)(=O)c1ccc(Cl)cc1,Ki,[1],794 nM
same,Ki,[18],501 nM
same,Ki,[19],1580 nM

# From ChEMBL document CHEMBL1177762, “Identification of a sulfonamide series of CCR2 antagonists” (Bioorg Med Chem Lett, 2010)
